Assay outcomes from PubChem.
Rows were chosen to be rich in hits. Some 3.1% of all compounds tested hit in one or more screens of this group.
LEDGF integ inh: blocks HIV-1 LEDGF/p75-dependent DNA integration | TR-FRET IN-LEDGF/p75 DNA integration, Eu/Cy5 | inhibition, % at 3.7 µM | actives 0.64% (n = 370,000) | AID 743269;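 active = inhibition above the screen-wide mean plus 3 SD, cut at about 13% in these data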;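 note: signal is the Cy5 over europium emission ratio at 671 and 618 nm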
ATG4B inh: ATG4B (human) cysteine protease inhibition | actives 0.51% (n = 340,000) | Q9Y4P1 | ATG4B cleavage of LC3-PLA2, NBD-HPC fluorescence, 1 h | inhibition, % at 8.33 µM; in the data active = inhibition above about 40%
MBD2 inh: inhibitors of human MBD2 binding to methylated oligonucleotide. Q9UBB5. TR-FRET. inhibition, % at 4.4 µM. actives 0.31% (n = 370,000); in the data active = inhibition above about 13%
Target sequence (Q9UBB5 whole entry, looked up): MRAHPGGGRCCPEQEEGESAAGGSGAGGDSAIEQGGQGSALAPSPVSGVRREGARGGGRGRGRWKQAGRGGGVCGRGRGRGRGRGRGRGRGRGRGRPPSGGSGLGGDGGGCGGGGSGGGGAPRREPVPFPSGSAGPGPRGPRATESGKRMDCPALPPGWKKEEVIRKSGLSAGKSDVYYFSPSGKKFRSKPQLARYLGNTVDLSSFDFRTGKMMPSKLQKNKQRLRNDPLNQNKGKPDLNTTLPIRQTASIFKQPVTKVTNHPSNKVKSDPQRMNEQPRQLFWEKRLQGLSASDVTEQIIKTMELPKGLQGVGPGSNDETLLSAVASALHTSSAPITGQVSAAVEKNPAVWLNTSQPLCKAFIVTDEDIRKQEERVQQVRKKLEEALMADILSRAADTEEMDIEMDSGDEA
UHRF1 MBD2 ctr: blocks human UHRF1 binding to methylated DNA. Q96T88. UHRF1 binding to methylated oligo, TR-FRET. inhibition, % at 4.4 µM. actives 0.75% (n = 370,000); in the data active = inhibition above about 21%;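 note: UHRF1 SRA domain binding a hemimethylated CpG hairpin DNA probe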
rCAG binder: binds r(CAG) RNA repeats | r(CAG) RNA repeat, TO-PRO-1 dye displacement fluorescence | inhibition, % at 3 µM | actives 1.3% (n = 370,000);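 active = inhibition above the plate cutoff, the mean of all test compounds on that plate plus 3 SD, cut at about 35% in these data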;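 note: higher means more dye released from RNA so lower well fluorescence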
CSN deneddyl inh: blocks human CSN-mediated cullin deneddylation | inhibition, % at 12.5 µM | actives 0.38% (n = 360,000) | Purified CSN, SCF-Nedd8-OG deneddylation, fluorescence polarization | Q92905;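 active = pattern-corrected inhibition above about 35%, with an unprinted fluorescence ratio check between 0.5 and 1.5, limit read from the data, passing the limit was not always enough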
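Material: purified human Csn5 enzyme expressed in HEK293T cells / Medium: Tris buffer pH 7.5, NaCl, DTT, Tween-20, trehalose, ovalbumin / Compound dosing: 12.5 µM single point / Schedule: 90 min incubation of compound, enzyme and substrate at room temperature / Signal: fluorescence polarization of the substrate / Control set: no-enzyme wells high, enzyme-with-substrate wells low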
rCAG bind conf: r(CAG) RNA repeat binding, confirmation; AID 652065; TO-PRO-1 dye displacement fluorescence; actives 70% (n = 4,300); inhibition, % at 3 µM; shares compounds with rCAG binder;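 active = inhibition above a per-plate cutoff, the mean inhibition of sample wells plus 3 SD, cut at about 35% in these data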;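 note: loss of TO-PRO-1 fluorescence as compound displaces dye from 1x1 AA loop RNA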
DNA CAG counter: counter-screen for rCAG RNA binders: DNA CAG dye complex inhibitors; shares compounds with rCAG binder; d(CAG) DNA oligo TO-PRO-1 dye displacement, fluorescence; inhibition, % at 3 µM; actives 94% (n = 4,300);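 active = inhibition above its plate's cutoff, the mean test-well inhibition plus 3 SD, cut at about 4.8% in these data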;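 note: hits displace the dye from DNA and so lower well fluorescence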
Hits are given with their value; 0 = inactive; - = no result given; ! = repeats disagree.

SMILES	LEDGF integ inh	ATG4B inh	MBD2 inh	UHRF1 MBD2 ctr	rCAG binder	CSN deneddyl inh	rCAG bind conf	DNA CAG counter
Cc1cccc(C)c1NC(=O)C1CCN(c2ncccn2)CC1	0	-	0	0	0	-	-	-
CCN(C[C@H]1N[C@@](C)(C(=O)OC)[C@H]2C(=O)N(C)C(=O)[C@@H]12)S(=O)(=O)c1ccccc1	0	-	0	0	0	0	-	-
Cn1ccnc1C(=O)O[C@@H]1CCC[C@@]2(C(=O)N(Cc3ccccc3)c3ccccc32)[C@H]1NC(=O)CCc1ccccc1	0	-	0	0	0	-	-	-
O=C(Nc1cccc(S(=O)(=O)NC2=NCCCCC2)c1)c1cc(-c2ccco2)nc2ccccc12	0	0	0	0	35	0	0	16
CCc1nnc(NS(=O)(=O)c2ccc(NC(=O)/C=C/c3ccc(F)cc3)cc2)s1	0	0	0	0	73	0	50	20
O=C(Nc1ccc([N+](=O)[O-])cc1)c1ccccc1	0	0	0	0	0	0	-	-
C[C@@H]1CCCN1c1cccc2c1S(=O)(=O)N1CC[C@H](C1)O2	0	-	0	0	0	-	-	-
Cc1cc(C)cc(NC(=O)COC(=O)CCC2CCCC2)c1	0	0	0	0	0	0	-	-
O=S1(=O)c2c(NCc3ccco3)cccc2Oc2ccccc2CN1Cc1cn(Cc2ccc(F)cc2)nn1	0	-	0	0	0	-	-	-
CC1(C(=O)NS(=O)(=O)c2ccccc2Cl)CCN1C(=O)CC(c1ccccc1)c1ccccc1 (stereo unspecified)	0	-	0	0	50	0	45	9.2
COC(=O)c1cccc(N2C(=O)C[C@](Sc3ccc(OC)cc3)(C(=O)N3CCOCC3)[C@H]2c2ccc(OC)cc2)c1	0	-	0	0	0	-	-	-
CCCCCN1CCCCC(NC(=O)C(C)(C)C)C1=O (stereo unspecified)	0	-	0	0	0	-	-	-
CCOc1ccc(S(=O)(=O)Nc2cccc(C(=O)N(C)CC(=O)Nc3cccc(OC)c3)c2)cc1	0	0	0	0	0	0	-	-
Brc1cc2c(cc1COc1ccc(-c3nn[nH]n3)cc1)OCO2	0	0	0	0	35	0	0	6.5
O=C(O)c1ccc(N/N=C/c2ccc(-c3ccc(Cl)cc3Cl)o2)cc1	0	0	0	0	92	0	84	51
O=C1c2ccc3c4c(ccc(c24)C(=O)N1c1ccc2ccccc2c1)CC3	0	0	0	0	0	0	-	-
Cc1ccc(C)c(/C=C/C(=O)c2ccccc(=O)c2O)c1	0	0	0	0	39	0	0	10
COc1ccc(S[C@]2(C(=O)N(C)C)CC(=O)N(C(=O)/C=C/c3ccccc3)[C@@H]2c2ccc(OC)cc2)cc1	0	-	0	0	0	-	-	-
COC(=O)[C@]12C[C@H](CC(=O)N3CCSCC3)C(=O)N(Cc3cccc4ccccc34)C1=C[C@H](C1CCCC1)O[C@@H]2C	0	-	0	0	0	-	-	-
N#C/C(=C/c1cn(CC(=O)O)c2ccccc12)C(=O)Nc1ccccc1	0	0	0	0	0	0	-	-
COc1ccc(OC)c(NC(=O)CSc2sc3c(O)cc(=O)[nH]c3c2C#N)c1	0	0	0	0	48	0	0	10
CC(C)(C)c1ccc(CC(=O)N2CCC2(C)C(=O)NS(=O)(=O)Cc2ccccc2)cc1 (stereo unspecified)	0	-	0	0	41.2	0	35.6	9.3
CCCCNC(=S)NNC(=O)c1cc(-c2cccnc2)nc2ccccc12	0	0	0	0	43	0	0	7.7
O[C@@H]1[C@@H](O)[C@H](n2c3ccc(Cl)cc3c3ccc4c5cc(Cl)ccc5[nH]c4c32)OC[C@H]1O	0	-	0	0	51	-	43	27
CC(C)CN1CN2CCc3ccccc3C2CS1(=O)=O (stereo unspecified)	0	-	0	0	0	-	-	-
SMILES	LEDGF integ inh	ATG4B inh	MBD2 inh	UHRF1 MBD2 ctr	rCAG binder	CSN deneddyl inh	rCAG bind conf	DNA CAG counter
CC(C)(C)C1CCc2c(sc3nc(SCC(=O)O)nc(N)c23)C1 (stereo unspecified)	0	0	0	0	35.8	0	41.9	10.1
O=C1[C@H]2C[C@@]3(n4ccc5ccccc54)c4ccccc4N(S(=O)(=O)c4ccccc4)[C@H]3N2C(=O)CN1Cc1ccccc1	0	-	0	0	0	-	-	-
O=C(Cc1cccs1)NC1CCCCN(Cc2cccc(Cl)c2)C1=O (stereo unspecified)	0	-	0	0	0	-	-	-
O=C1NC(=Nc2ccccc2Cl)S/C1=C\c1cc([N+](=O)[O-])ccc1O	0	0	0	0	82	0	69	27
CC(C)=CCc1c2c(c3occ(-c4ccc(O)c(O)c4)c(=O)c3c1O)C=CC(C)(C)O2	0	0	0	0	47	0	43	28
CCOc1ccc(NC(=O)c2ccc3c(SCC(=O)O)c4c(nc3c2)CCCC4)cc1	0	0	0	0	0	0	-	-
COc1ccc(CNC(=O)c2sc(=O)n(Cc3cc(Cl)ccc3OC)c2C)cc1	0	-	0	0	0	0	-	-
O=C(NCc1ccccc1F)C1C2C=CC3(CN(Cc4ccccc4)C(=O)C13)O2 (stereo unspecified)	0	-	0	0	0	-	-	-
Cc1cc(SCC(=O)c2ccc(O)c(O)c2)nc2ccccc12	0	0	0	0	35	0	54	23
COc1cc(NS(=O)(=O)c2ccc(NC(=S)NC(=O)COc3ccccc3OC)cc2)nc(OC)n1	0	0	0	0	44	0	59	24
CC(C)Oc1ccc(-c2csc(N3CCC(C(N)=O)CC3)n2)cc1	0	-	0	0	-	-	-	-
O=C(O)C(Oc1ccc2c(-c3ccccc3)cc(=O)oc2c1)c1ccccc1 (stereo unspecified)	0	0	0	0	0	0	-	-
CCOc1ccc(S(=O)(=O)Nc2ccccc2C(=O)N/N=C/c2c(OC)ccc3ccccc23)cc1	0	0	0	0	62	0	42	19
COC(=O)[C@]12C[C@H](CC(=O)NCCCCc3ccccc3)C(=O)N(Cc3ccc(Cl)cc3Cl)C1=C[C@H](C(C)C)O[C@@H]2C1CC1	0	-	0	0	0	-	-	-
COc1cc(/C=C2\C(=N)N3N=C(S(C)(=O)=O)SC3=NC2=O)cc(OC)c1OCCOc1ccc(C)cc1	0	0	0	0	57	0	88	58
Cc1cc(C)n2c(SC/C(O)=C(\C#N)c3nc4ccccc4[nH]3)nnc2n1	0	0	0	0	37	0	37	17
COC(=O)C1=C[C@@H]([C@@H](C)[C@H](OC)c2ccccc2Br)[C@@H]2OCCC[C@H]12	0	-	0	0	0	-	-	-
CC(C)(C)c1ccc(CC(=O)N2CCC2(C)C(=O)NS(=O)(=O)c2ccccc2C(F)(F)F)cc1 (stereo unspecified)	0	-	0	0	57.8	0	44.8	13.4
CCCN(C(=O)CCc1cn(CCC)c2ccccc12)c1ccc(Oc2cccnc2)cc1	0	-	0	0	0	-	-	-
Cc1oc2c(c(C)cc3oc(=O)c(CC(=O)N[C@@H](C)C(=O)O)c(C)c32)c1C	0	0	0	0	0	0	-	-
COc1cccc(C(=O)Oc2ccc(/C=N/Nc3ccc(C(=O)O)cc3)cc2OC)c1	0	0	0	0	70	0	67	25
